Measured values published in ChEMBL document CHEMBL1138515, “Synthesis and biological characterization of B-ring amino analogues of potent benzothiadiazine hepatitis C virus polymerase inhibitors” (J Med Chem, 2009).

Columns and labels:
[1] = Inhibition of HCV1a H77 NS5B assessed as [3H]UTP incorporation into RNA by scintillation counting; parameters: species or system Hepatitis C virus (isolate H77)
In short: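 Two-fold serial inhibitor dilutions were preincubated for 15 min at room temperature with NS5B (genotype 1a H77 or genotype 1b BK, 20-50 nM) in 20 mM Tris-Cl pH 7.4, 2 mM MnCl₂, 1 mM DTT, 1 mM EDTA and 60-125 µM GTP. Reactions were started with 20 µM CTP, 20 µM ATP, 1 µM ³H-UTP, 5 nM template RNA and RNase inhibitor, then run 2-4 h at room temperature.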

[2] = Clearance in Sprague-Dawley rat at 5 mg/kg, iv; assay type: ADME, organism-based; parameters: dose 5 mg/kg, route intravenous; conditions: in vivo
In short: (§1)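 Overnight-fasted Sprague-Dawley rats (n = 3) received a single 5 mg/kg iv or oral dose in DMSO/PEG400 (1:9, v/v). Mean concentrations were fitted multiexponentially. AUC₀₋ₜ was calculated by linear trapezoidal rule and extrapolated to infinity using Cₜ divided by the terminal rate constant.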

[3] = AUC (0 to infinity) in Sprague-Dawley rat at 5 mg/kg, po; assay type: ADME, organism-based; parameters: time infinity, dose 5 mg/kg, route oral; conditions: plasma; in short: as §1
Hepatitis C virus [4] = assay: Antiviral activity against HCV1a H77 assessed as inhibition of viral replication by cell-based replicon assay; assay type: functional, organism-based, Hepacivirus hominis; conditions: genotype 1a H77
In short: (§2)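 Stable luciferase-reporter subgenomic replicon Huh-7 lines (1a H77; 1b Con1) were seeded at 5000 cells/well in DMEM with 5% FBS. The next day an eight-point half-log dilution series was added from DMSO stocks. After 3 days the cells were lysed, luciferin was added and luminescence was read. EC₅₀ came from percent inhibition of replication at each concentration.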

[5] = Half life in Sprague-Dawley rat at 5 mg/kg, iv; assay type: ADME, organism-based; parameters: dose 5 mg/kg, route intravenous; conditions: in vivo; in short: as §1
[6] = Oral bioavailability in Sprague-Dawley rat at 5 mg/kg; assay type: ADME, organism-based; conditions: in vivo; in short: as §1
Genome polyprotein = Genome polyprotein (Hepatitis C virus genotype 1b (isolate Con1) (HCV), UniProt Q9WMX2); assay: Inhibition of HCV1b Con1 NS5B assessed as [3H]UTP incorporation into RNA by scintillation counting
[7] = Drug level in Sprague-Dawley rat liver at 5 mg/kg, po after 1 hr; assay type: ADME, organism-based; parameters: dose 5 mg/kg, route oral; conditions: read-out: Drug uptake
In short: (§3)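 Sprague-Dawley rats were given 5 mg/kg orally in DMSO/PEG400 (1:9, v/v). Separate animals were sampled for liver and plasma at 1, 6 and 12 h. Drug in liver (µg/g) and in plasma was measured by LC-MS, and liver/plasma ratios were taken at each time.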

[8] = Ratio of drug level in liver to plasma of Sprague-Dawley rat at 5 mg/kg, po after 1 hr; assay type: ADME, organism-based; parameters: dose 5 mg/kg, route oral; conditions: liver and plasma; in short: as §3
[9] = Cmax in Sprague-Dawley rat at 5 mg/kg, po; assay type: ADME, organism-based; parameters: dose 5 mg/kg, route oral; conditions: in vivo; in short: as §1
Hepatitis C virus [10] = assay: Antiviral activity against HCV1b Con1 infected in human Huh7 cells assessed as inhibition viral subgenomic replication […]; assay type: functional, organism-based, Hepacivirus hominis; conditions: isolate Con1, Huh-7
[11] = Drug level in Sprague-Dawley rat liver at 5 mg/kg, po after 6 hrs; assay type: ADME, organism-based; parameters: dose 5 mg/kg, route oral; conditions: read-out: Drug uptake; in short: as §3
[12] = Ratio of drug level in liver to plasma of Sprague-Dawley rat at 5 mg/kg, po after 6 hrs; assay type: ADME, organism-based; parameters: dose 5 mg/kg, route oral; conditions: liver and plasma; in short: as §3
Hepatitis C virus [13] = assay: Antiviral activity against HCV1b Con1 infected in human Huh7 cells assessed as inhibition viral subgenomic replication; assay type: functional, organism-based, Hepacivirus hominis; conditions: isolate Con1, Huh-7; in short: as §2
[14] = Drug level in Sprague-Dawley rat liver at 5 mg/kg, po after 12 hrs; assay type: ADME, organism-based; parameters: dose 5 mg/kg, route oral; conditions: read-out: Drug uptake; in short: as §3
[15] = Ratio of drug level in liver to plasma of Sprague-Dawley rat at 5 mg/kg, po after 12 hrs; assay type: ADME, organism-based; parameters: dose 5 mg/kg, route oral; conditions: liver and plasma; in short: as §3
Hepatitis C virus [16] = assay: Antiviral activity against HCV1a H77 infected in human Huh7 cells assessed as inhibition viral subgenomic replication; assay type: functional, organism-based, Hepacivirus hominis; conditions: genotype 1a H77, Huh-7; in short: as §2

Sequence of Genome polyprotein (Q9WMX2 2420-3010 limits assumed): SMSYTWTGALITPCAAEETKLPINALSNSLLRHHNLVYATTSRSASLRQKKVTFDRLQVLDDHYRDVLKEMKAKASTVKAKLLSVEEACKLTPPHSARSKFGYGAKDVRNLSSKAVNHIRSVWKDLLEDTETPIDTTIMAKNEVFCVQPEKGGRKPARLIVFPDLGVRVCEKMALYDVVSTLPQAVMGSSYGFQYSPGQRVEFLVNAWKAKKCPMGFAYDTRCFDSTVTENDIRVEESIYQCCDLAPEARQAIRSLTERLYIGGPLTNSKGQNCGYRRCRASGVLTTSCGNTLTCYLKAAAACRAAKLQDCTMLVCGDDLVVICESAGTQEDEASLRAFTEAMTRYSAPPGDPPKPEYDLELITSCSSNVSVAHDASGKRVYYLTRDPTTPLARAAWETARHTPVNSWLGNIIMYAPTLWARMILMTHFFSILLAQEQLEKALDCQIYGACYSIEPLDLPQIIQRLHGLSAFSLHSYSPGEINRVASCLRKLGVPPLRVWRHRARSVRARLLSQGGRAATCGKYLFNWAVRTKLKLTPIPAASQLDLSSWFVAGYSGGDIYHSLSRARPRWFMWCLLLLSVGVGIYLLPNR

IC50 [1]	clearance [2]	AUC(0-inf) [3]	EC50 (Hepatitis C virus [4])	half-life [5]	bioavailability [6]	SMILES	further results
6 nM	45 mL/min/kg	350 ng·h/mL	12 nM	0.6 h	34.1%	CON[C@]1(CCC(C)C)C(=O)C(C2=NS(=O)(=O)c3cc(NS(C)(=O)=O)ccc3N2)=C(O)c2ccccc21	
13 nM			17 nM			CC(C)(C)CCC1(NCc2ccc(C#N)cc2)C(=O)C(C2=NS(=O)(=O)c3cc(NS(C)(=O)=O)ccc3N2)=C(O)c2ccccc21 (stereo unspecified)	
5 nM			15 nM			Cc1cc(CNC2(CCC(C)(C)C)C(=O)C(C3=NS(=O)(=O)c4cc(NS(C)(=O)=O)ccc4N3)=C(O)c3ccccc32)n(C)n1 (stereo unspecified)	
10 nM	19.3 mL/min/kg	600 ng·h/mL	16 nM	1.7 h	13.3%	CC(C)CC[C@@]1(NCc2ccccc2)C(=O)C(C2=NS(=O)(=O)c3cc(NS(C)(=O)=O)ccc3N2)=C(O)c2ccccc21	IC50 (Genome polyprotein): 16 nM; concentration at 1 h [7]: 3590 ng/g; Kp at 1 h [8]: 12; Cmax [9]: 80 ng/mL; EC50 (Hepatitis C virus [10]): 273 nM; concentration at 6 h [11]: 2350 ng/g; Kp at 6 h [12]: 6; EC50 (Hepatitis C virus [13]): 15 nM; concentration at 12 h [14]: 880 ng/g; Kp at 12 h [15]: 3; EC50 (Hepatitis C virus [16]): 68 nM
108 nM						CC(C)CCC1(NC(=O)c2ccccc2)C(=O)C(C2=NS(=O)(=O)c3cc(NS(C)(=O)=O)ccc3N2)=C(O)c2ccccc21 (stereo unspecified)	
10 nM			15 nM			CC(C)(C)CCC1(NCc2cccnc2)C(=O)C(C2=NS(=O)(=O)c3cc(NS(C)(=O)=O)ccc3N2)=C(O)c2ccccc21 (stereo unspecified)	
12 nM			10 nM			CC(C)(C)CCC1(NCc2ccco2)C(=O)C(C2=NS(=O)(=O)c3cc(NS(C)(=O)=O)ccc3N2)=C(O)c2ccccc21 (stereo unspecified)	
10 nM			16 nM			CONC1(CCC(C)C)C(=O)C(C2=NS(=O)(=O)c3cc(NS(C)(=O)=O)ccc3N2)=C(O)c2ccccc21 (stereo unspecified)	
19 nM			34 nM			CC(C)CCC1(NCc2ccccc2)C(=O)C(C2=NS(=O)(=O)c3cc(NS(C)(=O)=O)ccc3N2)=C(O)c2ccccc21 (stereo unspecified)	
24 nM	13 mL/min/kg	3500 ng·h/mL	21 nM	5 h	53.7%	Cc1cccc(C)c1CNC1(CCC(C)(C)C)C(=O)C(C2=NS(=O)(=O)c3cc(NS(C)(=O)=O)ccc3N2)=C(O)c2ccccc21 (stereo unspecified)	Cmax [9]: 460 ng/mL
151 nM						CC(C)(C)CCC1(NC(=O)c2ccccc2)C(=O)C(C2=NS(=O)(=O)c3cc(NS(C)(=O)=O)ccc3N2)=C(O)c2ccccc21 (stereo unspecified)	
14 nM	98.3 mL/min/kg		11 nM	0.5 h	0%	Cc1ccc(CNC2(CCC(C)(C)C)C(=O)C(C3=NS(=O)(=O)c4cc(NS(C)(=O)=O)ccc4N3)=C(O)c3ccccc32)cn1 (stereo unspecified)	
15 nM	25 mL/min/kg	1600 ng·h/mL	6 nM	3.2 h	48%	COc1ccccc1CNC1(CCC(C)(C)C)C(=O)C(C2=NS(=O)(=O)c3cc(NS(C)(=O)=O)ccc3N2)=C(O)c2ccccc21 (stereo unspecified)	Cmax [9]: 400 ng/mL
15 nM	28.3 mL/min/kg	1340 ng·h/mL	13 nM	1 h	33.8%	Cc1cccc(CNC2(CCC(C)(C)C)C(=O)C(C3=NS(=O)(=O)c4cc(NS(C)(=O)=O)ccc4N3)=C(O)c3ccccc32)n1 (stereo unspecified)	Cmax [9]: 150 ng/mL
17 nM			10 nM			CC(C)(C)CCC1(NCc2ccccc2)C(=O)C(C2=NS(=O)(=O)c3cc(NS(C)(=O)=O)ccc3N2)=C(O)c2ccccc21 (stereo unspecified)	
10 nM			15 nM			COc1ccc(OC)c(CNC2(CCC(C)(C)C)C(=O)C(C3=NS(=O)(=O)c4cc(NS(C)(=O)=O)ccc4N3)=C(O)c3ccccc32)c1 (stereo unspecified)	
24 nM			69 nM			CC(C)CCC1(NS(C)(=O)=O)C(=O)C(C2=NS(=O)(=O)c3cc(NS(C)(=O)=O)ccc3N2)=C(O)c2ccccc21 (stereo unspecified)	
17 nM	20 mL/min/kg	410 ng·h/mL	8 nM	2.2 h	8.9%	CC(C)(C)CCC1(NCc2ccccc2N)C(=O)C(C2=NS(=O)(=O)c3cc(NS(C)(=O)=O)ccc3N2)=C(O)c2ccccc21 (stereo unspecified)	Cmax [9]: 80 ng/mL
